The results in this text go back to ChEMBL document CHEMBL1828611, “Bisphosphonamidate clodronate prodrug exhibits potent anticancer activity in non-small-cell lung cancer cells” (J Med Chem, 2011).

The structures appear in SMILES notation. Activity calls are given as the source filed them. No cut-off for these calls is given here.

Series [1] concerns A549. The experiment in a line: Cell cycle arrest in human A549 cells assessed as accumulation of cells in G2 phase after 24 hrs measured using propidium iodide staining by FACS analysis. The format is functional, cell-based. In general terms: A flow cytometer gives signals particle by particle.
The subject of series [2] is A549. As to the kind of experiment: Anticancer activity in human A549 cells assessed as decrease in viable cells after 24 hrs by trypan blue exclusion assay. The format is functional. Summed up: (§1)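 A549 cells (RPMI 1640, 10% FBS) were plated at 1.7 × 10^4 per well in 12-well plates, adhered overnight, and dosed from 100X DMSO stocks (final 1% DMSO). Floating and trypsinized cells were pooled, mixed 1:1 with 0.04% trypan blue and viable cells counted. Counts were expressed as percent of control per time point; EC50 is the concentration giving a 50% decrease in cell number.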

Series [3] relates to A549. The experiment in a line: Antiproliferative activity against human A549 cells after 24 hrs by MTS assay. It is filed as functional, cell-based. Particulars: A549, 24 h. Summed up:
(§2)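 A549 cells were seeded at 1.5 × 10^3 per well, adhered overnight, and treated over 0.2–300 μM (final 1% DMSO). After treatment, MTS was added for 40 min–2 h and A490 read. Absorbance was converted to percent of vehicle control, and IC50 was obtained by nonlinear dose-response fit.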
On the technique in general: Tetrazolium dyes change colour on reduction, which living cells bring about.

The subject of series [4] is A549. The experiment in a line: Anticancer activity against human A549 cells assessed as reduction in cell viability after 72 hrs by crystal voilet staining. It is filed as functional, cell-based. Summed up:
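A549 cells were plated at 1.7 × 10^4 per well in 6-well plates and dosed from 100X DMSO stocks (final 1% DMSO). After 72 h cells were washed twice with PBS, stained 5–15 min with 0.5% crystal violet in 95% EtOH, rinsed with cold water and air-dried.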

Series [5] relates to A549. The experiment in a line: Anticancer activity in human A549 cells assessed as decrease in viable cells after 48 hrs by trypan blue exclusion assay. It is filed as functional, cell-based. Particulars: A549, 48 h. The essentials:
as §1

The subject of series [6] is A549. The experiment in a line: Antiproliferative activity against human A549 cells after 48 hrs by MTS assay. It is filed as functional, cell-based. Particulars: A549, 48 h. Summed up:
as §2

In series [7] the test system is A549. As to the kind of experiment: Antiproliferative activity against human A549 cells after 72 hrs by MTS assay. The format is functional, cell-based. Particulars: A549, 72 h. The essentials:
as §2

Series [8] relates to A549. The experiment in a line: Ratio of EC50 for human A549 cells after 48 hrs by trypan blue exclusion assay to IC50 for human A549 cells after 48 hrs by MTS assay. The format is functional.
In series [9] the test system is A549. As to the kind of experiment: Anticancer activity against human A549 cells assessed as growth inhibition at 10 to 300 uM for 72 hrs followed by 48 hrs incubation after compound wash out. The format is functional, cell-based. Summed up: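 A549 cells exposed to 10, 30, 100 and 300 μM for 72 h, then washed to remove drug and given fresh drug-free medium; regrowth was checked after a further 48 h.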

Series [10] concerns A549. As to the kind of experiment: Cell cycle arrest in human A549 cells assessed as accumulation of cells in G1 phase at 3 uM after 72 hrs measured using propidium iodide staining by FACS analysis. The format is functional, cell-based. Summed up: (§3)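 A549 cells were plated at 6.7 × 10^4 per well in 6-well plates and dosed at 0, 3 or 10 μM for 72 h (final 1% DMSO). Cells were fixed in cold 70% ethanol, then stained with 10 μg/mL propidium iodide plus RNase A for 30 min at 37°C.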

For series [11], the system named is A549. The experiment in a line: Cell cycle arrest in human A549 cells assessed as accumulation of cells in G1 phase at 3 uM after 72 hrs measured using propidium iodide staining by FACS analysis in presence of nocodazole. It is filed as functional, cell-based.
Series [12] deals with A549. The experiment in a line: Anticancer activity in human A549 cells assessed as decrease in viable cells after 72 hrs by trypan blue exclusion assay. It is filed as functional, cell-based. Particulars: A549, 72 h. Summed up:
as §1

Series [13] deals with A549. The experiment in a line: Cell cycle arrest in human A549 cells assessed as accumulation of cells in G1 phase at 10 uM after 72 hrs measured using propidium iodide staining by FACS analysis. It is filed as functional, cell-based. The essentials: as §3
For series [14], the system named is A549. The experiment in a line: Drug uptake in human A549 cells at 30 uM after 8 hrs using MTBSTFA by LC/MS/MS analysis. It is filed as ADME, cell-based. Particulars: a549, 8 h. Summed up:
(§4)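 A549 cells, plated at 1.3 × 10^5 per well, dosed for 8 h, PBS-washed, trypsinized, counted by trypan blue, then pellets PBS-washed and frozen at −80°C. Lysate was derivatized with MTBSTFA to tetra-silyl bisphosphonate for 1 h, cooled, diluted 1:5 in acetonitrile, and analysed by LC-MS-MS (C18, isocratic acetonitrile/water 70:30, 0.1% formic acid, 0.2 mL/min). Detection was qualitative.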

Series [15] relates to A549. As to the kind of experiment: Drug uptake in human A549 cells assessed per 10^4 cells at 10 uM after 8 hrs by LC/MS/MS analysis. It is filed as ADME, cell-based. Particulars: a549, 8 h. The essentials:
(§5)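 A549 cells were plated at 1.3 × 10^5 per well in 6-well plates and treated at 0, 10 or 30 μM for 8 h. Cells were washed, trypsinized and counted by trypan blue, and pellets were frozen. Lysates in acetonitrile with temazepam internal standard were analysed by LC-MS-MS on a C18 column (isocratic acetonitrile/water 60:40, 0.1% formic acid). Results are reported as ng/10^4 cells.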

Series [16] has as its system A549. The experiment in a line: Drug uptake in human A549 cells assessed per 10^4 cells at 30 uM after 8 hrs by LC/MS/MS analysis. It is filed as ADME, cell-based. Particulars: a549, 8 h. The essentials:
as §5

Series [17] has as its system A549. The experiment in a line: Drug uptake in human A549 cells after 8 hrs by LC/MS/MS analysis. The format is ADME, cell-based. Particulars: a549, 8 h. The essentials: as §5
Series [18] deals with A549. As to the kind of experiment: Prodrug conversion in human A549 cells assessed as intracellular formation of methylenebis(hydrogen phosphonate) at 10 to 30 uM after 8 hrs using MTBSTFA by LC/MS/MS analysis. It is filed as ADME, cell-based. Particulars: a549, 8 h. Summed up:
as §4

Series [19] has as its system A549. The experiment in a line: Anticancer activity against human A549 cells assessed as growth inhibition up to 1 mM by MTS assay. The format is functional, cell-based. Summed up: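 A549 cells, plated at 1.5 × 10^3 per well and left to adhere overnight, treated for 24, 48 or 72 h with compounds serially diluted in DMSO (1% DMSO final). MTS dye was added for 40 min to 2 h and absorbance read at 490 nm. Values were expressed as percent of vehicle control; IC50 was taken from nonlinear dose-response fitting.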

Turning to `COC(=O)Nc1nc2cc(C(=O)c3cccs3)ccc2[nH]1`, in series [1], the result was Active.

For orientation: IC50 means the point on the concentration scale where inhibition reaches its midpoint. Read a high IC50 as weaker potency in that assay. As usually defined, the EC50 is the concentration needed to bring the measured effect to its halfway point. Regarding `CN(CCCCCl)P(=O)(OCc1ccc([N+](=O)[O-])cc1)C(Cl)(Cl)P(=O)(OCc1ccc([N+](=O)[O-])cc1)N(C)CCCCCl` (stereo unspecified), the Activity in series [2] came out at 57%. For the same compound, the IC50 turned out to be 7.6 µM in [3], 5.2 µM in series [6] and 4.4 µM in series [7]. Besides, the outcome in series [4], in series [10], in [11] and in series [13] was Active. Further, the half-maximal effective concentration (EC50) in series [5] is 19 µM; in series [12] it was 16 µM. In series [8], the “Ratio IC50” value came out at 3.6. For the same compound, the “growth inhibition (GI)” value in series [9] is “Active”.

For `O=P(O)(O)CP(=O)(O)O` [MEDRONIC ACID], the Drug uptake result in series [14] is “Active”.

Turning to `CN(CCCCCl)P(=O)(CP(=O)(OCc1ccc([N+](=O)[O-])cc1)N(C)CCCCCl)OCc1ccc([N+](=O)[O-])cc1` (stereo unspecified), the results for the Activity in [2] and in series [18] were under 50% and “Active”, respectively. For the same compound, the IC50 in series [3] was 17 µM; in [6], 15 µM; in [7], 13 µM. Also, the EC50 in series [5] came out at 24 µM; in series [12], 25 µM. Also, the Drug uptake is on record as 68.6 ng in [15], 169.3 ng in [16] and “Dose-dependent effect” in series [17]. Besides, in series [8], the “Ratio IC50” value was 1.6.

On to `O=P(O)(O)C(Cl)(Cl)P(=O)(O)O`, for which the “growth inhibition (GI)” value in series [19] is “inactive”.
